The record followed here is ChEMBL document CHEMBL1145087 (J Med Chem, 2003).

Assay [1] is filed under the species Homo sapiens. Description: Relative potency for human androgen and progesterone receptors.
In assay [2] the target is T1, Mineralocorticoid receptor (Homo sapiens) (UniProt P08235).
T1 sequence (whole entry): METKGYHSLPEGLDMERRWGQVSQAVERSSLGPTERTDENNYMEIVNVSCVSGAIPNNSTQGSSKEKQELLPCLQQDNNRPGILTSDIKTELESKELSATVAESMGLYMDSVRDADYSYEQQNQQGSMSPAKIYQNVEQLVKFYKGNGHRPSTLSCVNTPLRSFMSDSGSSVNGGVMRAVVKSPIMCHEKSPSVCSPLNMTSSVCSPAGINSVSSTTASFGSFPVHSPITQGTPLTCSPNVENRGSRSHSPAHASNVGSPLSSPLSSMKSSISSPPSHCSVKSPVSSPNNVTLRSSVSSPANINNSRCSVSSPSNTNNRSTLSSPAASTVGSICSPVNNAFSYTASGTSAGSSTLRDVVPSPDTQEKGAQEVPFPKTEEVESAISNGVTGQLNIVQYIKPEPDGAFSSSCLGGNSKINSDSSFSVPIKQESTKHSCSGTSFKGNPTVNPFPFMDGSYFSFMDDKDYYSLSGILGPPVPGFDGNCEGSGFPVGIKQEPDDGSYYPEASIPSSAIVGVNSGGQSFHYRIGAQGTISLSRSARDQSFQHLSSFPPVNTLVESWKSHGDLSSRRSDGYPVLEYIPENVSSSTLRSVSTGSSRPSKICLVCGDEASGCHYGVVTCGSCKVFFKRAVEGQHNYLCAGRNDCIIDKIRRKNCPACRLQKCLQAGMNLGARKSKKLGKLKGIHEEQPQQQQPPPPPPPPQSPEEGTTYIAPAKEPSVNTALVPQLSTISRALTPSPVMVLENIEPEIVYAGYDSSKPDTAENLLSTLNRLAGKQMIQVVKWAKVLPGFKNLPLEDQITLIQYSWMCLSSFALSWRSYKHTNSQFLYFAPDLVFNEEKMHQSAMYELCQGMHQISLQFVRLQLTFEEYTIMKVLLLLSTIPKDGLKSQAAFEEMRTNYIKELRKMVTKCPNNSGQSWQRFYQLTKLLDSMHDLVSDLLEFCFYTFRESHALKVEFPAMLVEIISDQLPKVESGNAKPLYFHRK
Description: Agonistic efficacy against human Mineralocorticoid receptor. It counts as functional. An outline of the steps: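 Cell-based cotransfection assay for hMR in 96-well format. Agonist activity is read as normalized LUC expression. Efficacy is expressed relative to the maximal LUC response to aldosterone.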

For assay [3], the target named is T2, Glucocorticoid receptor (Homo sapiens, UniProt P04150).
T2 sequence (P04150 whole entry): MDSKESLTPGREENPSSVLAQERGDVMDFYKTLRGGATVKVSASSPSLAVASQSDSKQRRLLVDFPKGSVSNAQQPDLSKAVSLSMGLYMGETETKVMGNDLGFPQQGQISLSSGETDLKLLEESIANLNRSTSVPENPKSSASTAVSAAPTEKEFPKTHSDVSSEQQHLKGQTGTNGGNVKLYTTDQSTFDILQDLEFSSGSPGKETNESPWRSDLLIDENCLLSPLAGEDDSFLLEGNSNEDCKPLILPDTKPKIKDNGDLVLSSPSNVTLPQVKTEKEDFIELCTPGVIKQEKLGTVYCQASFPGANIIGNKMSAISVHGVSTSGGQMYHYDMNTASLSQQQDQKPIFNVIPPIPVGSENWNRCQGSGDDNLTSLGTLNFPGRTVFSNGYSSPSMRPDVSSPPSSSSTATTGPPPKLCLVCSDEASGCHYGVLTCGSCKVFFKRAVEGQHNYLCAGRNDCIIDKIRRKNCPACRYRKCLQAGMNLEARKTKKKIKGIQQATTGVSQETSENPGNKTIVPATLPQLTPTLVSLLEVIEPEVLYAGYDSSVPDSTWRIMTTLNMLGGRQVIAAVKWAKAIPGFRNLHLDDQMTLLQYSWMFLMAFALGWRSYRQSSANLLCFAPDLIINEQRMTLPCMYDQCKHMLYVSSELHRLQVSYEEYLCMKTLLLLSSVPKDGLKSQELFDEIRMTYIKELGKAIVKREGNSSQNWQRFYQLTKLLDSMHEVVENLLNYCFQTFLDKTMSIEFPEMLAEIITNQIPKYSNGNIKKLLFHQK

Assay [4] deals with T3, Progesterone receptor (Homo sapiens, UniProt P06401).
T3 sequence (P06401 whole entry): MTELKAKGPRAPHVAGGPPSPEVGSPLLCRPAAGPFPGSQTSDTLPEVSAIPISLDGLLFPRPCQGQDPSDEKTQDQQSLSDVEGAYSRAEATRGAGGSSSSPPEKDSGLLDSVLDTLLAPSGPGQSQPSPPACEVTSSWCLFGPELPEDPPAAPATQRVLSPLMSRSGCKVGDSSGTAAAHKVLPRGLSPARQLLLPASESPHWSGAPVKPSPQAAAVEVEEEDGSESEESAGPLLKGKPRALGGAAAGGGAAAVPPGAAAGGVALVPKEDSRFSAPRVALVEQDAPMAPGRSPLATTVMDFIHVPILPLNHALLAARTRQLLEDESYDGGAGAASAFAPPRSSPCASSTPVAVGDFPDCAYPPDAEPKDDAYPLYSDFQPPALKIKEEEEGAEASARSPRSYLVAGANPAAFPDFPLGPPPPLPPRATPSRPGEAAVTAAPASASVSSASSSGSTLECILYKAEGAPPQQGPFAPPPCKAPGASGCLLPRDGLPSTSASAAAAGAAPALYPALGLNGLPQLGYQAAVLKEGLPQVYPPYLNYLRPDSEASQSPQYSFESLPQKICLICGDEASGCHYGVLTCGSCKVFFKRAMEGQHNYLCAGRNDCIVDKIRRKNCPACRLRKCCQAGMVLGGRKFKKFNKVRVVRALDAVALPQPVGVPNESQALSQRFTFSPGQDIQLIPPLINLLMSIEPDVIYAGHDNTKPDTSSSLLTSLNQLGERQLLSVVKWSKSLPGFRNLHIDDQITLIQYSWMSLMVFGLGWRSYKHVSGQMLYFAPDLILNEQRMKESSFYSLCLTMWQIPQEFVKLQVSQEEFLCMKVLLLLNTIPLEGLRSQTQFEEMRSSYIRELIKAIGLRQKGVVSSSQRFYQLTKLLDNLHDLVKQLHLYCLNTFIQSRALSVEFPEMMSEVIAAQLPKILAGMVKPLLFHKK
Put plainly: Agonistic activity against human progesterone receptor in T47D breast cancer cells. The assay is classed as functional, cell-based.

Assay [5] is filed under the species Homo sapiens. Description: Relative potency for human glucocorticoid and progesterone receptors.
Assay [6] has as its target T4, Progesterone receptor (Homo sapiens) (UniProt P06401).
T4 sequence (whole entry): T3 sequence (P06401 whole entry)
Put plainly: Percent agonistic effect towards human progesterone receptor in T47D breast cancer cells. The assay is classed as functional, cell-based.

Assay [7] deals with T5, Mineralocorticoid receptor (Homo sapiens, UniProt P08235).
T5 sequence (P08235 whole entry): T1 sequence (whole entry)
Put plainly: Inhibitory activity against human Mineralocorticoid receptor.

Assay [8] deals with T6, Estrogen receptor (Homo sapiens, UniProt Q92731+P03372).
For assay [9], the target named is T6, Estrogen receptor. Put plainly: Antagonistic efficacy against human estrogen receptor. The assay is classed as functional. An outline of the steps:
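Cotransfection LUC reporter assay for hER. Antagonist efficacy is the % maximal inhibition of a standard agonist (estradiol is the reference agonist for hER) applied at its EC50.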

Turning to `CCc1ccccc1/C=C1\Oc2ccc(F)cc2-c2ccc3c(c21)C(C)=CC(C)(C)N3`, the results for the Ratio in [1] and in [5] were over 1000 and 39, respectively. Also, the Efficacy in assay [2] amounted to 50%; in [6], 51%. Besides, the results for the IC50 in [3] and in [7] were 77 nM and 334 nM, respectively. Moreover, in assay [4], the EC50 (in general, the concentration needed to bring the measured effect to its halfway point) stood at 18 nM.

Consider `CC1=CC(C)(C)Nc2ccc3c(c21)/C(=C/c1ccccc1)Oc1c(F)cccc1-3`, for which the Ratio in [1] came out at 429; in assay [5] it was 119. Besides, the Efficacy was over 20% in assay [2] and 45% in assay [6]. In [3], the midpoint of inhibition, the IC50, lay at 250 nM. In addition, the EC50 in assay [4] amounted to 11 nM.

For the compound `CC1=CC(C)(C)Nc2ccc3c(c21)/C(=C/c1ccncc1C)Oc1ccc(F)cc1-3`, the Ratio in [1] was over 1000; in [5] it was 54. For the same compound, the IC50 (usually the concentration that gives 50% inhibition) in assay [8] was 1149 nM; in assay [3] it was 245 nM; in [7] it was 363 nM. Further, the results for the Efficacy in [2], in assay [9] and in assay [6] were 71%, 44% and 46%, respectively. The compound also displayed an EC50 in assay [4] of 4.6 nM.

For `CC1=CC(C)(C)Nc2ccc3c(c21)/C(=C/c1ccccc1C)Oc1c(F)cccc1-3`, the Ratio in assay [1] is over 1000; in [5], 212. In addition, the IC50 in assay [8] was 2443 nM; in [3] it was 297 nM; in assay [7] it was 1850 nM. Besides, the Efficacy in assay [2] is 70%; in assay [9], 41%; in assay [6], 43%. For the same compound, it took 9 nM to reach a half-maximal effect in [4] (EC50).

On to `CC1=CC(C)(C)Nc2ccc3c(c21)/C(=C/c1ccsc1)Oc1ccc(F)cc1-3`, for which the Ratio was 303 in [1] and 141 in assay [5]. Further, the figures for the IC50 in assay [8], in [3] and in assay [7] were 3488 nM, 100 nM and 1900 nM, respectively. For the same compound, the Efficacy was determined as 63% in assay [2], 36% in [9] and 48% in [6]. In addition, the response in assay [4] was half-maximal at 5.5 nM (EC50).
